Results on six compounds are retold here after ChEMBL document CHEMBL3244046, “Cardenolide analogues. 7. Synthesis and biological activity of some new steroidal guanylhydrazones” (J Med Chem, 1978).

Active and inactive are the calls of the source.

Data set [1] deals with Left cardiac atrium. The data set can be described thus: Negative inotropic activity in guinea pig left atrium assessed as isometric force of contraction at 10^-8 to 10^-4 M relative to control. It is filed as functional, tissue-based. As to conditions: Cavia porcellus. The method, boiled down:
(§1)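 Guinea pig left auricle in Krebs-Henseleit, 32 °C, gassed O2/5% CO2, resting tension about 1 g. Paced with 10-ms rectangular pulses at 100/min, voltage 20% above threshold. Cumulative dose-response curves up to 10⁻⁴ M. Isometric contraction changes computed against control atria.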

Data set [2] concerns Left cardiac atrium. The data set can be described thus: Inotropic activity in guinea pig left atrium assessed as change in isometric force of contraction at 5 X 10^-5 M relative to control. It is filed as functional, Cavia porcellus. An outline of the steps:
as §1

For data set [3], the species on record is Cavia porcellus. The data set can be described thus: Inhibition of ouabain-insensitive Mg(2+)-ATPase-mediated phosphohydrolase activity in guinea pig myocardium at 5 X 10^-5 M after 30 mins relative to control. It is filed as tissue-based. The method, boiled down: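 Guinea pig myocardial crude membranes (5-10 units; µmol Pi/mg protein/h), assayed without Na+ and K+ (ouabain-insensitive activity), with and without drug, 37 °C for 30 min. Substrate use under 15% in drug-free controls. Drug tested 10⁻⁸–10⁻⁴ M in duplicate; values taken from dose-response curves.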

Data set [4] is filed under the species Cavia porcellus. Briefly: Inhibition of Na(+)/K(+) ATPase-mediated phosphohydrolase activity in guinea pig myocardium at 5 X 10^-5 M after 30 mins relative to control. It is filed as tissue-based. The method, boiled down: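 Crude membranes from guinea pig myocardium (5-10 units activity; unit = µmol Pi liberated/mg protein/h) incubated 37 °C, 30 min. Substrate consumption under 15% without drug. Dose-response curves over 10⁻⁸–10⁻⁴ M, duplicate determinations; values read from curves.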

For data set [5], the system named is Left cardiac atrium. Briefly: Inotropic activity in guinea pig left atrium assessed as change in isometric force of contraction at 2 X 10^-6 M relative to control. Type of data set: functional, Cavia porcellus. The method, boiled down:
(§2)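 Guinea pig left auricle in Krebs-Henseleit at 32 °C, gassed with O₂/5% CO₂ under about 1 g resting tension. Pacing used 10-ms rectangular pulses at 100/min and 20% above threshold voltage. Change in isometric contraction was referenced to control atria. Cumulative dose-response curves ran up to 10⁻⁴ M.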

Data set [6] is filed under the species Cavia porcellus. The data set can be described thus: Inhibition of Na(+)/K(+) ATPase-mediated phosphohydrolase activity in guinea pig myocardium at 2 X 10^-6 M after 30 mins relative to control. It is filed as tissue-based. An outline of the steps:
(§3)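 Crude guinea pig myocardial membrane preparation (5-10 units each enzyme; µmol Pi/mg protein/h), incubated 37 °C for 30 min. Substrate consumption stayed below 15%. Dose-response curves spanned 10⁻⁸–10⁻⁴ M in duplicate, and values were read from the curves.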

For data set [7], the species on record is Cavia porcellus. The data set can be described thus: Inhibition of ouabain-insensitive Mg(2+)-ATPase-mediated phosphohydrolase activity in guinea pig myocardium at 2 X 10^-6 M after 30 mins relative to control. Type of data set: tissue-based. An outline of the steps: (§4)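 Guinea pig myocardial crude membranes were incubated 30 min at 37 °C without Na⁺ and K⁺. Ouabain-insensitive Mg²⁺-ATPase activity was measured as inorganic phosphate released (µmol/mg protein/h), with and without drug. Substrate use stayed under 15%. Dose-response curves covered 10⁻⁸–10⁻⁴ M, run in duplicate, and values were taken from the curves.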

The species entered for data set [8] is Cavia porcellus. The data set can be described thus: Inhibition of Na(+)/K(+) ATPase-mediated phosphohydrolase activity in guinea pig myocardium at 1 X 10^-5 M after 30 mins relative to control. Type of data set: tissue-based. An outline of the steps: as §3
The species named for data set [9] is Cavia porcellus. The data set can be described thus: Inhibition of ouabain-insensitive Mg(2+)-ATPase-mediated phosphohydrolase activity in guinea pig myocardium at 1 X 10^-5 M after 30 mins relative to control. Type of data set: tissue-based. The method, boiled down:
as §4

For data set [10], the system named is Left cardiac atrium. The data set can be described thus: Toxicity in guinea pig left atrium assessed as tissue arrest at 5 X 10^-5 M relative to control. As to conditions: 50 µM. It is filed as tissue-based, Cavia porcellus. The method, boiled down: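 Electrically paced guinea pig left auricle (Krebs-Henseleit, 32 °C, O₂/5% CO₂, about 1 g resting tension, 10-ms pulses at 100/min, 20% above threshold) given cumulative drug doses up to 10⁻⁴ M. Toxicity was scored as tissue arrest, which follows the inflection of the dose-response curve.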

For data set [11], the system named is Left cardiac atrium. Briefly: Inotropic activity in guinea pig left atrium assessed as change in isometric force of contraction at 1 X 10^-5 M relative to control. Type of data set: functional, Cavia porcellus. An outline of the steps: as §2

Consider `C[C@]12CC[C@H]3[C@@H](CCC4=C[C@@H](O)CC[C@@]43C)[C@@H]1CC[C@@H]2/C=N\NC(=N)N`, for which, in the data set with Left cardiac atrium [1], the outcome was Active. The Activity with Left cardiac atrium [2] is recorded as -18%. For the same compound, in the data set filed under Cavia porcellus [3], the Imax was 30%. For the same compound, in the data set filed under Cavia porcellus [4], the inhibition (commonly the share of the control response that was lost under treatment) is 54%.

Turning to `C[C@]12CC[C@@H](O)C[C@H]1CC[C@@H]1[C@@H]2CC[C@]2(C)[C@@H](/C=N\NC(=N)N)CC[C@@H]12`, in the data set on Left cardiac atrium [1], the result was Active. Also, in the data set with Left cardiac atrium [2], the Activity was -10%. The results for the inhibition in the data set listed under Cavia porcellus [3] and in the data set listed under Cavia porcellus [4] were 45% and 37%, respectively.

As for `C[C@]12CC[C@H](O)C[C@H]1CC[C@@H]1[C@@H]2CC[C@]2(C)[C@@H](C3=CC(=O)OC3)CC[C@]12O` [DIGITOXIGENIN], in the data set with Left cardiac atrium [5], the Activity turned out to be 130%. In addition, the inhibition in the data set listed under Cavia porcellus [6] is 60%; in the data set listed under Cavia porcellus [7], 0%.

As to `C[C@]12CC[C@H](O)C[C@H]1CC[C@@H]1[C@@H]2CC[C@]2(C)[C@@H](/C=N\NC(=N)N)CC[C@@H]12`, the result in the data set on Left cardiac atrium [1] was Active. Also, in the data set with Left cardiac atrium [2], the Activity is -45%. The inhibition in the data set filed under Cavia porcellus [3] and in the data set filed under Cavia porcellus [4] was 55% each time.

For `C[C@]12CC[C@H](O)C[C@@H]1CC[C@@H]1[C@@H]2CC[C@]2(C)[C@@H](/C=N\NC(=N)N)CC[C@@H]12`, the result in the data set with Left cardiac atrium [1] was Active. The Activity in the data set on Left cardiac atrium [2] is recorded as -50%. The compound further came in with an Imax in the data set listed under Cavia porcellus [3] of 43%. Besides, the inhibition in the data set listed under Cavia porcellus [4] worked out at 40%.

Turning to `C[C@]12CC[C@H](O)C[C@H]1CC[C@@H]1[C@@H]2CC[C@]2(C)[C@@H](/C=N\NC(=N)N)CC[C@]12O`, the inhibition was 20% in the data set filed under Cavia porcellus [8], 0% in the data set listed under Cavia porcellus [9], 0% in the data set listed under Cavia porcellus [3] and 53% in the data set listed under Cavia porcellus [4]. The Activity entry in the data set with Left cardiac atrium [10] is on record as “Toxic”; in the data set on Left cardiac atrium [11], 120%.
